What was measured:
[1] = target: Ephrin type-A receptor 5 (Homo sapiens) (UniProt P54756); assay: Binding affinity to wild-type human partial length EPHA5 (T627 to V930 residues) expressed in bacterial expression system assessed as residual binding level at 1 uM by Kinomescan method relative to control
Outline: (§1)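 Active-site-directed competition binding panel of 468 kinases (KinomeScan), compound at 1 μM. The read-out is kinase remaining bound, given as a percentage of the DMSO control. […]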

[2] = target: Myosin light chain kinase family member 4 (Homo sapiens) (UniProt Q86YV6); assay: Binding affinity to wild-type human partial length MYLK4 (V79 to S380 residues) expressed in bacterial expression system assessed as residual binding level at 1 uM by Kinomescan method relative to control
[3] = tested on: Tyrosine-protein kinase ABL1 (Homo sapiens), P00519 [T315I]; assay: Binding affinity to human phosphorylated ABL1 T315I mutant (S229 to K512 residues) expressed in mammalian expression system assessed as residual binding level at 1 uM by Kinomescan method relative to control
Outline: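 Active-site-directed KinomeScan competition binding panel covering 468 kinases, compound tested at 1 μM. Each readout is the kinase signal remaining with compound, expressed as a percentage of the DMSO control. […]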

[4] = target: TGF-beta receptor type-2 (Homo sapiens) (UniProt P37173); assay: Binding affinity to wild-type human partial length TGFBR2 (I218 to K567 residues) expressed in bacterial expression system assessed as residual binding level at 1 uM by Kinomescan method relative to control
Chain of TGF-beta receptor type-2 (Homo sapiens) (P37173 whole entry, the tested form may be a part): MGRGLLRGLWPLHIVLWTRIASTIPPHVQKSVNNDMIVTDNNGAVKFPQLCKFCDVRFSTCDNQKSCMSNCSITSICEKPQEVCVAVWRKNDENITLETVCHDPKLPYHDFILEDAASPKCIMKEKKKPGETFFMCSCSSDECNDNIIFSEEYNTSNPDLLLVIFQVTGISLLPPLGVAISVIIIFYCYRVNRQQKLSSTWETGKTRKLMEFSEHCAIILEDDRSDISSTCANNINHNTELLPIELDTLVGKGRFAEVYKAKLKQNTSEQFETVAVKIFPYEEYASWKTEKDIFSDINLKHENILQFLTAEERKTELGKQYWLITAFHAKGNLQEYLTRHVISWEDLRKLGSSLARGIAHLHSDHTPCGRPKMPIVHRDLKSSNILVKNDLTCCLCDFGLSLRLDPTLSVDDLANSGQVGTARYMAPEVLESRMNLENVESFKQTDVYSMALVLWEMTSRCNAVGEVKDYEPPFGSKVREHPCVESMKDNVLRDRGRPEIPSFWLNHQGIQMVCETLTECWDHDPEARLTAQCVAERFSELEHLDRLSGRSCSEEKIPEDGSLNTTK

[5] = target: Serine/threonine-protein kinase DCLK1 (Homo sapiens) (UniProt O15075); assay: Binding affinity to wild-type human partial length DCAMKL1 (L270 to A662 residues) expressed in mammalian expression system assessed as residual binding level at 1 uM by Kinomescan method relative to control
[6] = target: Hepatocyte growth factor receptor (Homo sapiens) (UniProt P08581); assay: Binding affinity to wild-type human partial length MET (D1010 to S1367 residues) expressed in bacterial expression system assessed as residual binding level at 1 uM by Kinomescan method relative to control
HCC827 = assay: Antiproliferative activity against human HCC827 cells assessed as reduction in cell viability incubated for 72 hrs by cell-titer glo assay; details: HCC827, 72 h
[7] = target: Mitogen-activated protein kinase kinase kinase 10 (Homo sapiens) (UniProt Q02779); assay: Binding affinity to wild-type human partial length MLK2 (V52 to W380 residues) expressed in bacterial expression system assessed as residual binding level at 1 uM by Kinomescan method relative to control
Chain of Mitogen-activated protein kinase kinase kinase 10 (Homo sapiens) (Q02779 whole entry, looked up, the tested form may be a part): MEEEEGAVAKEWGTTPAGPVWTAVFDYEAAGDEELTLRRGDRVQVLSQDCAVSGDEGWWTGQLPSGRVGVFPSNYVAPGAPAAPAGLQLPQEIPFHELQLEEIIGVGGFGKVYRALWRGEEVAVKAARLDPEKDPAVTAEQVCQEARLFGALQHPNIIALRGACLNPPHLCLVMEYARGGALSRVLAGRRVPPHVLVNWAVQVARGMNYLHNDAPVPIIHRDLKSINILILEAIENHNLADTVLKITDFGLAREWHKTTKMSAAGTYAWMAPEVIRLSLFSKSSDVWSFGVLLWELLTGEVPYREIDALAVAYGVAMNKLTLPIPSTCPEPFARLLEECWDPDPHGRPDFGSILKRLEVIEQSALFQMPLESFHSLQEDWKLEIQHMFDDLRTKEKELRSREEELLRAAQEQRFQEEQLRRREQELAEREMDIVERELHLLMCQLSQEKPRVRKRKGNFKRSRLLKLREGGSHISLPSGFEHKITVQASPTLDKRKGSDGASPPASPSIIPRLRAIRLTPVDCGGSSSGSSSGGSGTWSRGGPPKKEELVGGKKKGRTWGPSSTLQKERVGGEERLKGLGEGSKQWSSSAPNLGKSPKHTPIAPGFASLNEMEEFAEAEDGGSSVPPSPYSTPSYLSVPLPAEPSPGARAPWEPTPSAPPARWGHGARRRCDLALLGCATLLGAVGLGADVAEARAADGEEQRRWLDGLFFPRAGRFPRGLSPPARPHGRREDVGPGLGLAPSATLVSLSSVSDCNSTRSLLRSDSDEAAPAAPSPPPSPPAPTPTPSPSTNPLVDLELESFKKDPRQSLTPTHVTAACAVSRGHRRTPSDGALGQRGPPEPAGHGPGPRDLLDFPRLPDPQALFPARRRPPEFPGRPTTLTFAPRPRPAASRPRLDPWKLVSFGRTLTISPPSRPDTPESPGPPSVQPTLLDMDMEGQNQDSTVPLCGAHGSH

[8] = target: Cytoplasmic tyrosine-protein kinase BMX (Homo sapiens) (UniProt P51813); assay: Binding affinity to wild-type human full length BMX (M1 to H675 residues) expressed in bacterial expression system assessed as residual binding level at 1 uM by Kinomescan method relative to control
Outline: (§2)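 KinomeScan, an active site-directed competition binding panel of 468 kinases. The test compound was at 1 μM. The readout is remaining kinase binding as a percentage of the DMSO control. Scores above 35% were treated as weak binding and not listed.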

[9] = target: Microtubule-associated serine/threonine-protein kinase 1 (Homo sapiens) (UniProt Q9Y2H9); assay: Binding affinity to wild-type human partial length MAST1 (S346 to V730 residues) expressed in mammalian expression system assessed as residual binding level at 1 uM by Kinomescan method relative to control; outline: as §1
[10] = target: Phosphorylase b kinase gamma catalytic chain, liver/testis isoform (Homo sapiens) (UniProt P15735); assay: Binding affinity to wild-type human partial length PHKG2 (M1 to W300 residues) expressed in bacterial expression system assessed as residual binding level at 1 uM by Kinomescan method relative to control
[11] = target: Cyclin-dependent kinase 16 (Homo sapiens) (UniProt Q00536); assay: Binding affinity to wild-type human partial length PCTK1 (G160 to A474 residues) expressed in mammalian expression system assessed as residual binding level at 1 uM by Kinomescan method relative to control
Chain of Cyclin-dependent kinase 16 (Homo sapiens) (Q00536 whole entry, the tested form may be a part): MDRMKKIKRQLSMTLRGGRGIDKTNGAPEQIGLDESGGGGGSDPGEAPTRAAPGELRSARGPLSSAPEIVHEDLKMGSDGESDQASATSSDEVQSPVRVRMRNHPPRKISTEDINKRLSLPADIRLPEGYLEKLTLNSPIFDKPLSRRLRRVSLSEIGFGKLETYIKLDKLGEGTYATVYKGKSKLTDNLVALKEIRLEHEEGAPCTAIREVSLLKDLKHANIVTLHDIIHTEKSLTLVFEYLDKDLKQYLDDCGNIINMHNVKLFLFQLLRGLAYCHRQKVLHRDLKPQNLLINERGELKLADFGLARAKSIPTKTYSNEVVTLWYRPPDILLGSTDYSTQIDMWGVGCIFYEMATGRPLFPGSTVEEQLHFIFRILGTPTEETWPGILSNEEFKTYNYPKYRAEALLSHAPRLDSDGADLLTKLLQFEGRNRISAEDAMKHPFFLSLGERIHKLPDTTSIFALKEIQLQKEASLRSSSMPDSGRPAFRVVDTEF

[12] = target: Cyclin-dependent kinase 18 (Homo sapiens) (UniProt Q07002); assay: Binding affinity to wild-type human full length PCTK3 (M3 to F474 residues) expressed in bacterial expression system assessed as residual binding level at 1 uM by Kinomescan method relative to control; outline: as §2
Chain of Cyclin-dependent kinase 18 (Homo sapiens) (Q07002 whole entry, the tested form may be a part, canonical isoform): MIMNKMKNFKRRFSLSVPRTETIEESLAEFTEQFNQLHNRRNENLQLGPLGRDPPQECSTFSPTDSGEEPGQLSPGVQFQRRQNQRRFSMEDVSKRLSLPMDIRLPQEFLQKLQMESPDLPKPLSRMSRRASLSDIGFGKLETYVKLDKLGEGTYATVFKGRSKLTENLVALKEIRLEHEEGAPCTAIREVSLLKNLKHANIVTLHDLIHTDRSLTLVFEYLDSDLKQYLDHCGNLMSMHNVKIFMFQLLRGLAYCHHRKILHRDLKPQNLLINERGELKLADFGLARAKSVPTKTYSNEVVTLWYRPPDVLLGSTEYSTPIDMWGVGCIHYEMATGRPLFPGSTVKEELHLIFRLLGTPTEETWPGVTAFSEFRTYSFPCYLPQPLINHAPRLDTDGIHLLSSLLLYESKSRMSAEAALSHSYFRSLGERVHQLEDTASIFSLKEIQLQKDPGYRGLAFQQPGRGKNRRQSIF

[13] = tested on: Phosphatidylinositol 4,5-bisphosphate 3-kinase catalytic subunit alpha isoform (Homo sapiens), P42336 [I800L]; assay: Binding affinity to human partial length PIK3CA I800L mutant (R108 to N1068 residues) expressed in mammalian expression system assessed as residual binding level at 1 uM by Kinomescan method relative to control
Outline: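 KinomeScan active site-directed competition binding panel (468 kinases), compound tested at 1 μM. Result expressed as remaining kinase signal versus DMSO control (percent of control).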

[14] = target: MAP kinase-activated protein kinase 2 (Homo sapiens) (UniProt P49137); assay: Binding affinity to wild-type human partial length MAPKAPK2 (V48 to D345 residues) expressed in bacterial expression system assessed as residual binding level at 1 uM by Kinomescan method relative to control
Chain of MAP kinase-activated protein kinase 2 (Homo sapiens) (P49137 whole entry, looked up, the tested form may be a part): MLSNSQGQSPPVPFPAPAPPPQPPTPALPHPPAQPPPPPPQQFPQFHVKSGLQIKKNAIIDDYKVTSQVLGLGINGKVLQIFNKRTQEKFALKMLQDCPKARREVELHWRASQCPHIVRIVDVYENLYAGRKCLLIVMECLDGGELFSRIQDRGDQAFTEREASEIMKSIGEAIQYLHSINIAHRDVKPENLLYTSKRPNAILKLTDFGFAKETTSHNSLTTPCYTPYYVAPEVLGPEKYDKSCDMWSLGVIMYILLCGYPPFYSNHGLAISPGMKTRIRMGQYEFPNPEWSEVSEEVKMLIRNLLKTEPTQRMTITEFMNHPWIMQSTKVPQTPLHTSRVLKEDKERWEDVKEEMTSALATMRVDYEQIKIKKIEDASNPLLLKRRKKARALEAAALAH

[15] = target: Serine/threonine-protein kinase MRCK alpha (Homo sapiens) (UniProt Q5VT25); assay: Binding affinity to wild-type human partial length MRCKA (L57 to V418 residues) expressed in bacterial expression system assessed as residual binding level at 1 uM by Kinomescan method relative to control
Chain of Serine/threonine-protein kinase MRCK alpha (Homo sapiens) (Q5VT25 whole entry, the tested form may be a part): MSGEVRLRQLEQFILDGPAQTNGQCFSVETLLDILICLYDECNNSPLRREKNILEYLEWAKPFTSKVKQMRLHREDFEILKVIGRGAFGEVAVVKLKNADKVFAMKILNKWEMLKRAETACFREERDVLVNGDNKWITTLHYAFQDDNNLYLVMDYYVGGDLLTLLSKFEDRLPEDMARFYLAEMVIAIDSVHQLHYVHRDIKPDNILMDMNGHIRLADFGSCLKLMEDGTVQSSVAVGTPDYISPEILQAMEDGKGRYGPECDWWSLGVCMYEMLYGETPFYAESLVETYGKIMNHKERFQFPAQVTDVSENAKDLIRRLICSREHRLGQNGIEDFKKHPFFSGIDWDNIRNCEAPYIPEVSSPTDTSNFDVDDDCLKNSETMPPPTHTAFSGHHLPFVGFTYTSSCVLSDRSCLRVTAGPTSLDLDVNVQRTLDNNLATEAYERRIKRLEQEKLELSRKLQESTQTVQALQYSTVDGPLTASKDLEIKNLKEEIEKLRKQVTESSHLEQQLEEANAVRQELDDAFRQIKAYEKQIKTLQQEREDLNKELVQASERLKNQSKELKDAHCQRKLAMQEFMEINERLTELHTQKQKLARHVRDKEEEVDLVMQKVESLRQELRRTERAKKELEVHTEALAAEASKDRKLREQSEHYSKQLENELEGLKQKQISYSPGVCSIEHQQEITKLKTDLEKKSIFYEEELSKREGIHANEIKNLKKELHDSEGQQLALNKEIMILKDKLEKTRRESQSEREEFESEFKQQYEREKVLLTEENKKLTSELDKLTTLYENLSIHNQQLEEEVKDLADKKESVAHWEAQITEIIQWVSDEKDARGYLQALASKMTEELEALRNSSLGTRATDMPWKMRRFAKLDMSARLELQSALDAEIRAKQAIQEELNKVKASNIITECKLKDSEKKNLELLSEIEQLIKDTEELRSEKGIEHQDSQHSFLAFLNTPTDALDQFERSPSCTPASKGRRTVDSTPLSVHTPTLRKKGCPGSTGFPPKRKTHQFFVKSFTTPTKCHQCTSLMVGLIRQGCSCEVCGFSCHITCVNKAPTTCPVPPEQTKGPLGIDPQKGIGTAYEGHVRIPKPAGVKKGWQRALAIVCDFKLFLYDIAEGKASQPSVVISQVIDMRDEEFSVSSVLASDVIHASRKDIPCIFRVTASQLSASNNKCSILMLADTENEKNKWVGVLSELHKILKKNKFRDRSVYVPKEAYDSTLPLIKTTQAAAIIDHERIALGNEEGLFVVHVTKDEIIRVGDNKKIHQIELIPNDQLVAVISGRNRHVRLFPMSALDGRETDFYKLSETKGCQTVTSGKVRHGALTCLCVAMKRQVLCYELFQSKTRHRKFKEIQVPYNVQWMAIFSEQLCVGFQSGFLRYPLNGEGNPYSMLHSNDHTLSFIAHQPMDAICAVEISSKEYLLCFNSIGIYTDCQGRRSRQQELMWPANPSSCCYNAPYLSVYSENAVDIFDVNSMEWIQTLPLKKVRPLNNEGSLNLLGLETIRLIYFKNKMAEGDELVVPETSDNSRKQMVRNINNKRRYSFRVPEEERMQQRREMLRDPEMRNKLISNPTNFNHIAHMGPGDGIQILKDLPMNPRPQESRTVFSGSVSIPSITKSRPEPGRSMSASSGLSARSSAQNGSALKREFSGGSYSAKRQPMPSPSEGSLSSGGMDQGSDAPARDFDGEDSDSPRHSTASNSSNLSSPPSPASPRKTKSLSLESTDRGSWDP

[16] = target: Serine/threonine-protein kinase Nek7 (Homo sapiens) (UniProt Q8TDX7); assay: Binding affinity to wild-type human full length NEK7 (M1 to S302 residues) expressed in bacterial expression system assessed as residual binding level at 1 uM by Kinomescan method relative to control
Chain of Serine/threonine-protein kinase Nek7 (Homo sapiens) (Q8TDX7 whole entry, looked up, the tested form may be a part): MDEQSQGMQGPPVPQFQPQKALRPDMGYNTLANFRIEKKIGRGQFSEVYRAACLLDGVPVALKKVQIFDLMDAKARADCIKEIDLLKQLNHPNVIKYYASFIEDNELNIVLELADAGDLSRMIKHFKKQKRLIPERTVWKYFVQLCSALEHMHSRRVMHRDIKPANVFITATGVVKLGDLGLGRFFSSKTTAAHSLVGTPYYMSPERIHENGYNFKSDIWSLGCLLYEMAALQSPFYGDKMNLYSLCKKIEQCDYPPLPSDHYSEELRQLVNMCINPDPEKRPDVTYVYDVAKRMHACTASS
Outline: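 Active-site-directed competition binding panel (KinomeScan) covering 468 kinases. Test agent was screened at 1 μM. The read-out is the remaining kinase signal expressed relative to a DMSO control. Scores above 35%, taken as weak binding, were not reported.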

[17] = target: Dual specificity protein kinase CLK4 (Homo sapiens) (UniProt Q9HAZ1); assay: Binding affinity to wild-type human partial length CLK4 (R135 to K481 residues) expressed in bacterial expression system assessed as residual binding level at 1 uM by Kinomescan method relative to control
[18] = target: Fibroblast growth factor receptor 1 (Homo sapiens, UniProt P11362); assay: Inhibition of recombinant human His-tagged FGFR1 (308 to 731 residues) expressed in baculovirus expression system using tyrosine-4 peptide as substrate incubated for 1 hr by Z'-LYTE assay
[19] = target: Receptor-interacting serine/threonine-protein kinase 4 (Homo sapiens) (UniProt P57078); assay: Binding affinity to wild-type human partial length RIPK4 (M1 to V303 residues) expressed in mammalian expression system assessed as residual binding level at 1 uM by Kinomescan method relative to control
MDA-MB-231 = assay: Antiproliferative activity against human MDA-MB-231 cells assessed as reduction in cell viability incubated for 72 hrs by cell-titer glo assay relative to control; type: functional
Outline: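 Cells seeded at 2000 cells/well, dosed next day with a range of concentrations (DMSO 0.2% as control), 72 h exposure, viability read by CellTiter-Glo luminescence. Dose–response curves and GR values derived with the online GR calculator. Two independent experiments, each in technical triplicate.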

Q: For `C=CC(=O)Nc1ccccc1Nc1nc(Nc2ccc(N3CCN(C)CC3)cc2)ncc1C(=O)Nc1c(C)cccc1Cl`, which Activity [1] is on record?
A: 78%

Q: And the Activity [2]?
A: 100%

Q: And the Activity [3]?
A: 100%

Q: And the Activity [4]?
A: 100%

Q: What about the Activity [5] of the same compound?
A: 100%

Q: And the Activity [6]?
A: 100%

Q: What about the IC50 (HCC827) of the same compound?
A: 0.5 µM

Q: What about the Activity [7] of the same compound?
A: 100%

Q: What about the Activity [8] of the same compound?
A: 48%

Q: And the Activity [9]?
A: 82%

Q: And the Activity [10]?
A: 100%

Q: What about the Activity [11] of the same compound?
A: 100%

Q: What about the Activity [12] of the same compound?
A: 98%

Q: What about the Activity [13] of the same compound?
A: 86%

Q: What about the Activity [14] of the same compound?
A: 100%

Q: And the Activity [15]?
A: 100%

Q: And the Activity [16]?
A: 100%

Q: What about the Activity [17] of the same compound?
A: 100%

Q: And the IC50 [18]?
A: 8.34 µM

Q: What about the Activity [19] of the same compound?
A: 100%

Q: And the Emax (MDA-MB-231)?
A: -0.4

Reference: ChEMBL document CHEMBL4354843, “Structure-Based Design of a Potent and Selective Covalent Inhibitor for SRC Kinase That Targets a P-Loop Cysteine” (J Med Chem, 2020)
